Bioassay records from PubChem.
Only some compounds are listed: those with a hit (about 2% of all), similar ones and a draw of the others.
UHRF1 binding: UHRF1 methyl-DNA binding inhibition; Q96T88; UHRF1 binding to methylated oligo, TR-FRET; inhibition, % at 4.4 µM; hit rate 0.75% among 370,000; in the data active = inhibition above about 21%;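 note: UHRF1 SRA domain binding a hemimethylated CpG hairpin DNA probe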
TDP2 inh: TDP2 (human) inhibition, absorbance primary screen. recombinant TDP2, T5PNP hydrolysis, p-nitrophenol absorbance 415 nm. AID 720702. O95551. inhibition, % at 12.8 µM. hit rate 0.34% among 370,000;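 active = inhibition above the mean of all tested compounds plus 3 SD, set per campaign, cut at about 25% in these data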
Target sequence (O95551 whole entry, looked up): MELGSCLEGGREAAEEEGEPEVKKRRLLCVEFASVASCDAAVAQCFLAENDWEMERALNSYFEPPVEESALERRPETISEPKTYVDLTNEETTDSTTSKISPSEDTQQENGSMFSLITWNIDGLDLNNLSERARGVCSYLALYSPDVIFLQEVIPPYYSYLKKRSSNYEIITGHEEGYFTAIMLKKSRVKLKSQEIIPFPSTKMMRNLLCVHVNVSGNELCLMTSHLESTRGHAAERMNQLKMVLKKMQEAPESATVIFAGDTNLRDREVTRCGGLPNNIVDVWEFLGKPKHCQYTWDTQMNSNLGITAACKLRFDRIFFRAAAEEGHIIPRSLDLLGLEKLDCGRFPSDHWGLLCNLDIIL
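System – recombinant human TDP2 · Amount – 120 nM TDP2 per well · Buffer or medium – Mg2+-containing Tris-HCl buffer, pH 7.5 · Reagent – T5PNP substrate, 5 mM · Dosing – 12.8 µM single point, 1% DMSO · Incubation – 2 h at 37 °C · Measured by – epi absorbance · Read-out basis – percent inhibition · Benchmarks – high control without enzyme, low control DMSO plus TDP2 · Repeats – singlicate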
ARFGAP1 inhibitor: rat ARFGAP1 inhibition. Q62848. Arfgap1-stimulated ARF1 GTP hydrolysis, GDP FP detection. inhibition, % at 16.5 µM. hit rate 0.26% among 360,000. AID 651572;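 active = inhibition above a per-plate limit, mean inhibition of low control wells plus 3 SD, cut at about 25% in these data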
Target sequence (Q62848 1-136 limits assumed): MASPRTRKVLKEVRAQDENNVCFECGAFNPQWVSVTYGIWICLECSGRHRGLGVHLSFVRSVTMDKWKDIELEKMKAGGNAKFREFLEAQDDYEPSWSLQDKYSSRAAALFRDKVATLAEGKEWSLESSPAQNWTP
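Replicates: Single well per compound | Assay system: Truncated rat Arfgap1 GAP domain | Control set: No-Arfgap1 wells (100%) versus DMSO full-reaction wells (0%) | Times: Enzyme reaction 120 min at 25 °C after 20 min preincubation | Reagent: Human ARF1(Δ1-17)-GTP substrate | Measured by: Tracer-displacement fluorescence polarization with EDTA stop, 620/688 nm | Measure: Percent inhibition of Arfgap1-stimulated GTP hydrolysis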
LEDGF integ inh: blocks HIV-1 LEDGF/p75-dependent DNA integration; AID 743269; inhibition, % at 3.7 µM; TR-FRET IN-LEDGF/p75 DNA integration, Eu/Cy5; hit rate 0.64% among 370,000;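 active = inhibition above the screen-wide mean plus 3 SD, cut at about 13% in these data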;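 note: signal is the Cy5 over europium emission ratio at 671 and 618 nm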
ASAP1 inh: blocks human ASAP1-stimulated Arf1 GTP hydrolysis; Q9ULH1; GDP FP detection; inhibition, % at 16.5 µM; hit rate 0.19% among 360,000; AID 624377; in the data active = inhibition above about 25%
MBD2 DNA inh: MBD2-methylated oligo binding inhibition. Q9UBB5. TR-FRET, MBD2 binding to methylated oligonucleotide. inhibition, % at 4.4 µM. hit rate 0.31% among 370,000. AID 686964; in the data active = inhibition above about 13%
IN multimer up: activates HIV-1 integrase multimerization in LEDGF counter-screen; shares compounds with LEDGF integ inh; hit rate 17% among 2,000; TR-FRET HIV-1 integrase multimerization, biochemical; activation, % at 7.7 µM; in the data active = activation above about 8.9%
TRFRET interf: counter-screen for LEDGF/p75 integration inhibitors: TR-FRET optical interference; inhibition, % at 7.7 µM; TR-FRET optical interference counterscreen, HIV-1 IN multimerization; shares compounds with LEDGF integ inh; 2,000 tested, under 10 active;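 active = inhibition above the mean over all tested compounds plus 3 SD, which no compound reached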
LEDGF integ conf: LEDGF/p75-dependent HIV-1 integration inhibition, confirmation; inhibition, % at 3.7 µM; TR-FRET LEDGF/p75-dependent HIV-1 integration, biochemical; hit rate 36% among 2,000; shares compounds with LEDGF integ inh; in the data active = inhibition above about 14%
Numbers stand for hits.

How did Cc1ccc(NC(=O)CNCC2CCCCC2)cc1S(=O)(=O)N(C)C do in these assays?
UHRF1 binding: inactive; TDP2 inh: inactive; ARFGAP1 inhibitor: inactive; LEDGF integ inh: 32; ASAP1 inh: inactive; MBD2 DNA inh: inactive; IN multimer up: inactive; TRFRET interf: inactive; LEDGF integ conf: inactive

What do the screens show for `CN1C2=N[C@H](c3ccccc3Br)CC(=O)N2/C(=C\c2ccccc2)[C@@H]1c1ccccc1`?
UHRF1 binding: inactive; TDP2 inh: inactive; LEDGF integ inh: inactive; MBD2 DNA inh: inactive

How did O=C(OCCCN1CCC2(CCC(c3ccccc3)CC2)C1=O)c1ccccc1 (centres undefined) do in these assays?
UHRF1 binding: inactive; TDP2 inh: inactive; LEDGF integ inh: inactive; MBD2 DNA inh: inactive

How did COc1ccc(Cl)cc1N(CC(=O)Nc1cccc(SC)c1)S(C)(=O)=O do in these assays?
UHRF1 binding: inactive; TDP2 inh: inactive; ARFGAP1 inhibitor: inactive; LEDGF integ inh: 40; ASAP1 inh: inactive; MBD2 DNA inh: inactive; IN multimer up: inactive; TRFRET interf: inactive; LEDGF integ conf: inactive

How did COC(=O)CSc1nnnn1-c1cccc2ccccc12 do in these assays?
UHRF1 binding: inactive; TDP2 inh: inactive; ARFGAP1 inhibitor: inactive; LEDGF integ inh: 22.7; ASAP1 inh: inactive; MBD2 DNA inh: inactive; IN multimer up: inactive; TRFRET interf: inactive; LEDGF integ conf: inactive

Results for CO[C@H]([C@H](C)/C=C/N(C)C=O)[C@@H](C)C(=O)CC[C@H](C)[C@H](O)[C@H](C)[C@H]1OC(=O)/C=C/C(C)=C/C[C@H](O)C[C@@H]2C=CC[C@@H](C[C@H](OC)[C@@H](CO)[C@@H](OC)C[C@@H](OC)[C@@H]1C)O2 ?
UHRF1 binding: inactive; TDP2 inh: inactive; LEDGF integ inh: inactive; MBD2 DNA inh: inactive

What do the screens show for `O=C(N/N=C/c1ccc2ncccc2c1)c1cc(-c2cccs2)nc2ccccc12`?
UHRF1 binding: inactive; TDP2 inh: inactive; ARFGAP1 inhibitor: inactive; LEDGF integ inh: 23; ASAP1 inh: inactive; MBD2 DNA inh: inactive; IN multimer up: inactive; TRFRET interf: inactive; LEDGF integ conf: inactive

How did Cc1cc(C(=O)CN2c3cccc4cccc(c34)S2(=O)=O)c(C)n1C do in these assays?
UHRF1 binding: inactive; TDP2 inh: inactive; ARFGAP1 inhibitor: inactive; LEDGF integ inh: 20.1; ASAP1 inh: inactive; MBD2 DNA inh: inactive; IN multimer up: inactive; TRFRET interf: inactive; LEDGF integ conf: inactive

What do the screens show for `O=C(CSc1c2c(nc3ccccc13)CCCC2)NCc1ccco1`?
UHRF1 binding: inactive; TDP2 inh: inactive; ARFGAP1 inhibitor: inactive; LEDGF integ inh: inactive; ASAP1 inh: inactive; MBD2 DNA inh: inactive

What do the screens show for `Cc1ccc(/C=c2\s/c(=C(/C#N)C(=O)N3CCCC3)n(Cc3ccco3)c2=O)s1`?
UHRF1 binding: inactive; TDP2 inh: inactive; ARFGAP1 inhibitor: inactive; LEDGF integ inh: 14; ASAP1 inh: inactive; MBD2 DNA inh: inactive; IN multimer up: inactive; TRFRET interf: inactive; LEDGF integ conf: inactive

What do the screens show for `O=C(Nc1ccccc1)Nc1c(-c2ccc(F)cc2)nc2ncccn12`?
UHRF1 binding: inactive; TDP2 inh: inactive; LEDGF integ inh: inactive; MBD2 DNA inh: inactive

What do the screens show for `N=c1c(C(=O)NCc2ccccc2)cc2c(=O)n3ccccc3nc2n1Cc1ccco1`?
UHRF1 binding: inactive; TDP2 inh: inactive; ARFGAP1 inhibitor: inactive; LEDGF integ inh: inactive; ASAP1 inh: inactive; MBD2 DNA inh: inactive

How did Cc1ccc(/C=[N+](\[O-])c2ccc(N(C)C)cc2)c2nsnc12 do in these assays?
UHRF1 binding: inactive; TDP2 inh: inactive; ARFGAP1 inhibitor: inactive; LEDGF integ inh: 14; ASAP1 inh: inactive; MBD2 DNA inh: inactive; IN multimer up: 10; TRFRET interf: inactive; LEDGF integ conf: inactive
